The nature of data set [1]: Cytotoxicity against human C8166 cells by MTT assay. The data set is classed as cell-based.
Data set [2] can be described thus: Therapeutic index, ratio of CC50 for human C8166 cells to EC50 for HIV1. The data set is classed as cell-based. As to conditions: read-out: Ratio CC50/EC50.
Data set [3] relates to Human immunodeficiency virus 1. Nature of the data set: Antiviral activity against HIV1 assessed as reduction in virus-induced cytopathogenicity. The format is functional, organism-based. The method in brief:
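Test compounds were added to C8166 cells infected with HIV-1 and scored for protection from virus-induced cytopathic effect. The concentration giving 50% protection is reported as EC50.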

Consider twelve compounds from ChEMBL document CHEMBL2331522, “Dibenzocyclooctadiene lignans and norlignans from fruits of Schisandra wilsoniana” (J Nat Prod, 2013).

The structures appear in SMILES notation. Values after ≈ are worked out from the molar mass of the structure shown.

In data set [1], `COc1ccc([C@@H](c2ccc3c(c2)OCO3)[C@H](C(=O)O)C(CO)CO)cc1O` [MARLPHENOL F] displayed a CC50 of 82.1 µg/mL (≈ 210 µM). The selectivity ratio in data set [2] amounted to 27.6. The EC50 in data set [3] stood at 2.97 µg/mL (≈ 7.61 µM).

For the compound `COc1cc2c(c(O)c1OC)-c1c(cc(OC)c(OC)c1O)[C@H](O)[C@@H](C)[C@@H](C)C2` [MARLIGNAN N], the cytotoxic concentration (CC50) in data set [1] amounted to 47.4 µg/mL (≈ 117 µM). For the same compound, the selectivity ratio in data set [2] was 7.67. Further, in data set [3], the EC50 was determined as 6.18 µg/mL (≈ 15.3 µM).

Take `COc1c2c(cc3c1-c1c(cc4c(c1O)OCO4)[C@H](OC)[C@@H](C)[C@@H](C)C3)OCO2` [MARLIGNAN Q]: the CC50 in data set [1] was determined as 22.5 µg/mL (≈ 56.2 µM). Also, the selectivity ratio in data set [2] came out at 5.33. Also, the EC50 in data set [3] stood at 4.22 µg/mL (≈ 10.5 µM).

In data set [1], `COc1cc2c(c(OC)c1OC)-c1c(cc3c(c1O)OCO3)[C@H](OC)[C@@H](C)[C@@H](C)C2` [MARLIGNAN S] displayed a CC50 of 42.8 µg/mL (≈ 103 µM). Further, the selectivity ratio in data set [2] is 10.3. Besides, the concentration for a half-maximal effect (EC50) in data set [3] was 4.14 µg/mL (≈ 9.94 µM).

In turn, `Cc1cn([C@H]2C[C@H](N=[N+]=[N-])[C@@H](CO)O2)c(=O)[nH]c1=O` [ZIDOVUDINE] registered a CC50 in data set [1] greater than 200 µg/mL. The selectivity ratio in data set [2] is greater than 46500. Further, in data set [3], the EC50 was 0.0043 µg/mL (≈ 0.0161 µM).

As to `COc1cc(C(O)C(C(=O)O)C(CO)CO)ccc1O` (stereo unspecified) [MARPHENOL C], in data set [1], the midpoint of cytotoxicity, the CC50, lay at 84.5 µg/mL (≈ 295 µM). Also, the selectivity ratio in data set [2] came to 26.9. The EC50 in data set [3] was determined as 3.14 µg/mL (≈ 11 µM).

Turning to `COc1cc2c(c(OC)c1O)-c1c(cc(OC)c(OC)c1OC)C[C@H](C)[C@H](C)[C@H]2O` [MARLIGNAN M], the cytotoxic concentration (CC50) in data set [1] came out at 32.1 µg/mL (≈ 76.7 µM). Also, the selectivity ratio in data set [2] worked out at 9.39. For the same compound, the EC50 in data set [3] is 3.42 µg/mL (≈ 8.17 µM).

In turn, `COc1ccc(C(c2ccc(OC)c(O)c2)[C@H](C(=O)O)C(CO)CO)cc1O` [MARLPHENOL E] showed a 50% cytotoxic concentration (CC50) in data set [1] of 73.5 µg/mL (≈ 187 µM). Further, the selectivity ratio in data set [2] came out at 21.2. Moreover, the EC50 in data set [3] came out at 3.47 µg/mL (≈ 8.84 µM).

In the case of `COc1cc(C(O)C(C(=O)O)C(CO)CO)cc(O)c1OC` (stereo unspecified) [MARPHENOL D], the CC50 in data set [1] turned out to be 93.8 µg/mL (≈ 297 µM). In addition, in data set [2], the selectivity ratio was found to be 29.1. The half-maximal effective concentration (EC50) in data set [3] came to 3.22 µg/mL (≈ 10.2 µM).

As to `COc1cc2c(c(O)c1OC)-c1c(cc3c(c1OC)OCO3)[C@H](OC)[C@@H](C)[C@@H](C)C2` [MARLIGNAN R], the cytotoxic concentration (CC50) in data set [1] stood at 36.7 µg/mL (≈ 88.1 µM). In addition, the selectivity ratio in data set [2] stood at 9.48. The EC50 in data set [3] worked out at 3.87 µg/mL (≈ 9.29 µM).

In the case of `COc1c2c(cc3c1-c1c(cc4c(c1O)OCO4)C[C@H](C)[C@H](C)[C@H]3OC)OCO2` [MARLIGNAN P], the midpoint of cytotoxicity in data set [1], the CC50, lay at 74.6 µg/mL (≈ 186 µM). Further, the selectivity ratio in data set [2] was determined as 23.5. Besides, the EC50 in data set [3] is 3.18 µg/mL (≈ 7.94 µM).

In turn, `COc1c(O)cc2c(c1OC)-c1c(cc3c(c1OC)OCO3)C[C@H](C)[C@H](C)[C@H]2O` [MARLIGNAN O] displayed a CC50 in data set [1] of 70.6 µg/mL (≈ 175 µM). For the same compound, the selectivity ratio in data set [2] amounted to 12.1. Besides, the EC50 in data set [3] came to 5.84 µg/mL (≈ 14.5 µM).
